# Tests used:
# [1] = Selectivity index, ratio of CC50 for human MT4 cells to EC50 for HIV1 NL4-3; type: toxicity, cell-based; settings: read-out: Ratio CC50/EC50
# How it was run: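 Computed as CC50/EC50. CC50 comes from MTT viability of mock-infected MT-4 cells and EC50 from MTT protection of NL4-3-infected MT-4 cells, both read at day 5.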
# [2] = tested on: Human immunodeficiency virus 1; assay: Resistance index, ratio of ID50 for reverse transcriptase K103N mutant to IC50 for wild-type HIV1 sreverse transcriptase
# How it was run: (§1)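 Recombinant wt and K103N, L100I or Y181I HIV-1 RT (>95% pure), 2-4 nM. RNA-dependent DNA polymerase assay on 0.5 µg poly(rA)/oligo(dT) 10:1 (0.3 µM 3'-OH ends) with 10 µM [3H]-dTTP and 8% final DMSO. Aliquots taken every 2 min. Inhibitor range 0.2-5× ID50, fitted to a noncompetitive model. Fold resistance is mutant ID50 divided by wt ID50.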
# [3] = tested on: Human immunodeficiency virus 1; assay: Antiviral activity against HIV1 isolates with reverse transcriptase K103N mutation in human MT4 cells assessed as inhibition of virus-induced cytopathogenicity by MTT assay; type: functional, organism-based; settings: Human immunodeficiency virus 1, MT4
# How it was run: (§2)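 MT-4 lymphoid cells infected with HIV-1 carrying RT K103N, Y181C or Y188L, in the presence of different drug concentrations. Viable cells counted at day 5 postinfection by MTT colorimetric assay. EC50 is the concentration that inhibits 50% of the HIV-induced cytopathic effect.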
# [4] = tested on: Human immunodeficiency virus 1; assay: Antiviral activity against HIV1 isolates with reverse transcriptase Y181C mutation in human MT4 cells assessed as inhibition of virus-induced cytopathogenicity by MTT assay; type: functional, organism-based; settings: Human immunodeficiency virus 1, MT4; how it was run: as §2
# [5] = tested on: Human immunodeficiency virus type 1 reverse transcriptase (Human immunodeficiency virus 1), Q72547 [L100I]
# [6] = tested on: Human immunodeficiency virus 1; assay: Antiviral activity against HIV1 isolates with reverse transcriptase Y188L mutation in human MT4 cells assessed as inhibition of virus-induced cytopathogenicity by MTT assay; type: functional, organism-based; settings: Human immunodeficiency virus 1, MT4; how it was run: as §2
# [7] = tested on: Human immunodeficiency virus type 1 reverse transcriptase (Human immunodeficiency virus 1), Q72547 [K103N]
# [8] = tested on: Human immunodeficiency virus type 1 reverse transcriptase (Human immunodeficiency virus 1), Q72547 [Y181I]
# [9] = tested on: Human immunodeficiency virus 1; assay: Resistance index, ratio of ID50 for reverse transcriptase L100I mutant to IC50 for wild-type HIV1 reverse transcriptase; how it was run: as §1
# [10] = tested on: Human immunodeficiency virus 1; assay: Antiviral activity against HIV1 NL4-3 in human MT4 cells assessed as inhibition of virus-induced cytopathogenicity by MTT assay; type: functional, organism-based; settings: Human immunodeficiency virus 1, NL4-3, MT4
# How it was run: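 MT-4 lymphoid cells infected with wild-type HIV-1 NL4-3 in the presence of a range of compound concentrations. Viable cells were counted by MTT colorimetric read-out at day 5 post-infection. EC50 is the concentration giving 50% protection from virus-induced cytopathic effect. Means ± SD from at least two or three experiments.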
# [11] = target: Human immunodeficiency virus type 1 reverse transcriptase (Human immunodeficiency virus 1) (UniProt Q72547)
# [12] = Cytotoxicity against human MT4 cells by MTT assay; type: cell-based
# How it was run: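 Mock-infected MT-4 cells were exposed to a range of compound concentrations. Viability was read by MTT at day 5. CC50 is the concentration that kills 50% of uninfected cells. The top concentration was limited by compound precipitation in culture medium. Means ± SD from at least two or three experiments.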
# [13] = tested on: Human immunodeficiency virus 1; assay: Resistance index, ratio of ID50 for reverse transcriptase Y181I mutant to IC50 for wild-type HIV1 reverse transcriptase; how it was run: as §1
# [14] = tested on: Human immunodeficiency virus 1; assay: Resistance index, ratio of EC50 for drug-resistant HIV1 isolate with reverse transcriptase Y181C mutation to EC50 for wild type HIV1 NL4-3; type: functional
# How it was run: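 Fold resistance is the EC50 against the K103N, Y181C or Y188L mutant strain divided by the EC50 against wt NL4-3. Each EC50 is from MT-4 cells infected in the presence of different drug concentrations, with viability read by MTT at day 5 postinfection.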
SMILES,selectivity ratio [1],Ratio [2],EC50 [3],EC50 [4],ID50 [5],EC50 [6],ID50 [7],ID50 [8],Ratio [9],EC50 [10],ID50 [11],CC50 [12],Ratio [13],Ratio EC50 [14]
COc1ccc(C(=O)CSc2nc(Cc3c(F)cccc3Cl)cc(=O)[nH]2)cc1,> 8,243,> 12 µM,> 12000 nM,0.5 µM,> 12 µM,3.4 µM,> 40 µM,36,1550 nM,0.014 µM,> 12 µM,–,–
O=C(CSc1nc(Cc2c(Cl)cccc2Cl)cc(=O)[nH]1)c1ccc(F)cc1,> 76,46,> 59 µM,> 59000 nM,26.1 µM,> 59 µM,9.7 µM,9.7 µM,124,780 nM,0.21 µM,> 59 µM,46,–
CC(C)Sc1nc(Cc2c(F)cccc2F)cc(=O)[nH]1,> 4940,–,–,–,–,–,–,–,–,17 nM,–,> 84 µM,–,–
CC(C)c1c(Cc2c(Cl)cccc2Cl)nc(SCC(=O)c2ccc(F)cc2)[nH]c1=O,> 844,–,> 54 µM,> 54000 nM,–,> 54 µM,–,30.6 µM,–,64 nM,0.02 µM,> 54 µM,1530,–
CCc1c(Cc2c(F)cccc2F)nc(SCC(=O)c2ccc(OC)cc2)[nH]c1=O,> 6440,110,> 58 µM,250 nM,> 40 µM,> 58 µM,3.41 µM,0.58 µM,–,9 nM,0.031 µM,> 58 µM,19,28
CC(C)c1c(Cc2c(F)cccc2Cl)nc(SCC(=O)c2ccc(F)cc2)[nH]c1=O,> 14000,1670,> 56 µM,560 nM,–,> 55 µM,40 µM,> 40 µM,–,4 nM,0.024 µM,> 56 µM,–,140
O=c1cc(Cc2c(F)cccc2F)nc(Sc2ccccc2)[nH]1,> 54,–,–,–,–,–,–,–,–,1400 nM,–,> 76 µM,–,–
O=c1cc(Cc2c(F)cccc2F)nc(SCCCc2ccccc2)[nH]1,160,–,–,–,–,–,–,–,–,200 nM,–,32 µM,–,–
O=c1cc(Cc2c(F)cccc2F)nc(SCc2ccccc2)[nH]1,> 730,–,–,–,–,–,–,–,–,100 nM,–,> 73 µM,–,–
Cc1ccc(CSc2nc(Cc3c(F)cccc3F)c(C)c(=O)[nH]2)c(C)c1,> 162,–,–,–,–,–,–,–,–,400 nM,–,> 65 µM,–,–
O=C1Nc2ccc(Cl)cc2[C@@](C#CC2CC2)(C(F)(F)F)O1 [EFAVIRENZ],–,–,0.39 µM,44 nM,–,–,–,–,–,7 nM,–,> 3 µM,–,–
Cc1c(Cc2c(F)cccc2F)nc(SCc2cccnc2)[nH]c1=O,> 12,–,–,–,–,–,–,–,–,5900 nM,–,> 70 µM,–,–
O=c1cc(Cc2c(F)cccc2F)nc(SCCc2ccccc2)[nH]1,> 233,–,–,–,–,–,–,–,–,300 nM,–,> 70 µM,–,–
COc1ccc(C(=O)CSc2nc(Cc3c(Cl)cccc3Cl)cc(=O)[nH]2)cc1,> 9,694,> 11 µM,> 11000 nM,> 40 µM,> 11 µM,37.5 µM,0.11 µM,–,1220 nM,0.054 µM,> 11 µM,2,–
Cc1c(Cc2c(F)cccc2F)nc(SCc2ccncc2)[nH]c1=O,> 1170,–,–,–,–,–,–,–,–,60 nM,–,> 70 µM,–,–
O=C(CSc1nc(Cc2c(F)cccc2F)cc(=O)[nH]1)c1ccccc1,> 67,–,–,–,–,–,–,–,–,1000 nM,–,> 67 µM,–,–

SMILES,selectivity ratio [1],Ratio [2],EC50 [3],EC50 [4],ID50 [5],EC50 [6],ID50 [7],ID50 [8],Ratio [9],EC50 [10],ID50 [11],CC50 [12],Ratio [13],Ratio EC50 [14]
O=C(CSc1nc(Cc2c(F)cccc2F)cc(=O)[nH]1)c1ccc(Cl)cc1,> 6,–,–,–,–,–,–,–,–,9800 nM,–,> 61 µM,–,–
Cc1c(Cc2c(F)cccc2F)nc(SC(C)C)[nH]c1=O,> 12800,–,–,–,–,–,–,–,–,6 nM,–,> 77 µM,–,–
O=C(CSc1nc(Cc2c(F)cccc2F)cc(=O)[nH]1)c1ccc([N+](=O)[O-])cc1,> 3,–,–,–,–,–,–,–,–,8400 nM,–,22 µM,–,–
COc1ccc(C(=O)CSc2nc(Cc3c(F)cccc3Cl)c(C(C)C)c(=O)[nH]2)cc1,> 11000,–,> 11 µM,160 nM,> 40 µM,> 11 µM,> 40 µM,> 40 µM,–,1 nM,0.0007 µM,> 11 µM,–,160
Cc1c(Cc2c(F)cccc2F)nc(SCc2ccccn2)[nH]c1=O,> 7,–,–,–,–,–,–,–,–,10100 nM,–,> 70 µM,–,–
O=C(CSc1nc(Cc2c(F)cccc2Cl)cc(=O)[nH]1)c1ccc(F)cc1,> 210,22,> 61 µM,13900 nM,> 40 µM,> 61 µM,20.7 µM,9.2 µM,–,290 nM,0.93 µM,> 61 µM,10,48
Cc1c(Cc2c(F)cccc2F)nc(SCc2ccc([N+](=O)[O-])cc2)[nH]c1=O,> 31,–,–,–,–,–,–,–,–,1200 nM,–,> 37 µM,–,–
Cc1c(Cc2c(F)cccc2F)nc(SCc2ccccc2)[nH]c1=O,> 538,–,–,–,–,–,–,–,–,130 nM,–,> 70 µM,–,–
O=c1cc(Cc2c(F)cccc2F)nc(SCc2c(F)cccc2F)[nH]1,> 66,–,–,–,–,–,–,–,–,1000 nM,–,> 66 µM,–,–
COc1ccc(C(=O)CSc2nc(Cc3c(F)cccc3F)c(C)c(=O)[nH]2)cc1,> 1250,87,> 60 µM,650 nM,> 40 µM,> 60 µM,22.7 µM,1.17 µM,–,48 nM,0.26 µM,> 60 µM,4,13
COc1ccc(C(=O)CSc2nc(Cc3c(Cl)cccc3Cl)c(C)c(=O)[nH]2)cc1,> 836,–,> 56 µM,1200 nM,> 40 µM,> 56 µM,> 40 µM,0.46 µM,–,67 nM,0.094 µM,> 56 µM,5,18
Cc1cc(C)cc(CSc2nc(Cc3c(F)cccc3F)c(C)c(=O)[nH]2)c1,> 5,–,–,–,–,–,–,–,–,14000 nM,–,> 65 µM,–,–
CC(=O)CSc1nc(Cc2c(F)cccc2F)cc(=O)[nH]1,> 26,–,–,–,–,–,–,–,–,3100 nM,–,> 81 µM,–,–
Cc1c(Cc2c(Cl)cccc2Cl)nc(SCC(=O)c2ccc(F)cc2)[nH]c1=O,> 1240,–,> 57 µM,> 57000 nM,10.7 µM,> 57 µM,> 40 µM,0.8 µM,56,46 nM,0.19 µM,> 57 µM,4,–
COc1ccc(C(=O)CSc2nc(Cc3c(Cl)cccc3Cl)c(C(C)C)c(=O)[nH]2)cc1,> 35000,–,> 14 µM,230 nM,> 40 µM,> 14 µM,> 40 µM,17.1 µM,–,0.4 nM,0.014 µM,> 14 µM,1220,575
COc1ccc(C(=O)CSc2nc(Cc3cccc4ccccc34)c(C(C)C)c(=O)[nH]2)cc1,6770,–,–,–,–,–,–,–,–,30 nM,–,203 µM,–,–
